Legend:
[1] = target: T1, Estrogen receptor (Homo sapiens) (UniProt P03372); assay: Relative binding affinity was determined for Estrogen receptor 1 using 10 nM [3H]-E2 as tracer (estradiol 100%)
T1 sequence (whole entry): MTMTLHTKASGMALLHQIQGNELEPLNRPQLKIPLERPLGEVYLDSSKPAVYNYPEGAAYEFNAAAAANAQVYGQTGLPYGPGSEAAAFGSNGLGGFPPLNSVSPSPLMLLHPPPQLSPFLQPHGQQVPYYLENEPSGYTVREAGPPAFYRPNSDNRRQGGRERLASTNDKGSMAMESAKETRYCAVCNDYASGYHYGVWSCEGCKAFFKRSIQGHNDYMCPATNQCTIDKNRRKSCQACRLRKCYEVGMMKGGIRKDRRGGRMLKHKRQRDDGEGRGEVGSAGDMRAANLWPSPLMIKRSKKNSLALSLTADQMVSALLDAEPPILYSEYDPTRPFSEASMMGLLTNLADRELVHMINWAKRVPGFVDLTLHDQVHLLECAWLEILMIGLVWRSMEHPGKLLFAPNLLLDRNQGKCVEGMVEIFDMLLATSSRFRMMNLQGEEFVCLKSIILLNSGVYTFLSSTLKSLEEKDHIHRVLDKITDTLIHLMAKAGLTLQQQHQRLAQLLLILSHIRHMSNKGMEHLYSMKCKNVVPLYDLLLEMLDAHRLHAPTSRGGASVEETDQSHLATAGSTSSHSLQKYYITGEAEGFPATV
Procedure, shortened: (§1)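 Competitive radiometric binding with purified full-length human ERα or ERβ, 10 nM [3H]estradiol tracer. Receptor–tracer complex adsorbed on hydroxylapatite. Incubation at 0 °C for 18-24 h. RBA expressed relative to estradiol = 100%. Mean of at least 2, typically 3 or more, independent determinations (±SD); coefficient of variation 0.3.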

[2] = target: Estrogen receptor (Homo sapiens) (UniProt Q92731+P03372); assay: RBA ratio between ERalpha and ERbeta; type: protein assay
[3] = target: Estrogen receptor beta (Homo sapiens) (UniProt Q92731); assay: Relative binding affinity was determined for Estrogen receptor 2 using 10 nM [3H]E2 as tracer (estradiol 100%); procedure, shortened: as §1
Chain of Estrogen receptor beta (Homo sapiens) (Q92731 whole entry): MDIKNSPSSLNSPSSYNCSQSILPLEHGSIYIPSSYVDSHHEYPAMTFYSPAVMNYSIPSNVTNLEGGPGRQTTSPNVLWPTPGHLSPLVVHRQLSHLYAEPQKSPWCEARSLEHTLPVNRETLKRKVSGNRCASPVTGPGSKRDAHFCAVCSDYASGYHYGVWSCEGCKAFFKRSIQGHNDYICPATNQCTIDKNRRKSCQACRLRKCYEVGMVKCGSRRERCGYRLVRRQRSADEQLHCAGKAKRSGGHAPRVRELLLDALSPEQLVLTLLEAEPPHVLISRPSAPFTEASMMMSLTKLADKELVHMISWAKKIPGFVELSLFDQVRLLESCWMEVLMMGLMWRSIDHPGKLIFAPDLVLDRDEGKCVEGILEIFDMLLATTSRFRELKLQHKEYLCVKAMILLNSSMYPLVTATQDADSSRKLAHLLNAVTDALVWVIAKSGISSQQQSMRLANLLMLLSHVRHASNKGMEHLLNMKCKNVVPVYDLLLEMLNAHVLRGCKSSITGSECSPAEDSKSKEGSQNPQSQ

Chain of Estrogen receptor (Homo sapiens) (UniProt Q92731+P03372) (Q92731 whole entry, looked up, one chain of several): as the sequence (Q92731 whole entry) above

Row | SMILES | RBA [1] | Ratio [2] | RBA [3]
1 | CCCCc1c(-c2ccc(O)cc2)nn(-c2ccc(O)cc2)c1-c1ccc(O)cc1 | 14 | 77 | 0.18
2 | CC(C)c1c(-c2ccc(O)cc2)nn(-c2ccccc2)c1-c1ccc(O)cc1 | 5.6 | 6.5 | 0.86
3 | CCCc1c(-c2ccc(O)cc2)nn(-c2ccccc2)c1-c1ccc(O)cc1 | 16.8 | 32 | 0.52
4 | CCc1c(-c2ccccc2)nn(-c2ccc(O)cc2)c1-c1ccccc1 | 3.1 | 2.1 | 1.5
5 | CCc1c(-c2ccc(O)cc2)nn(-c2ccccc2)c1-c1ccccc1 | 2.6 | 4.3 | 0.61
6 | CCc1c(-c2ccc(O)cc2)nn(-c2ccccc2)c1-c1ccc(O)cc1 | 31 | 28 | 1.1
7 | CCCc1c(-c2ccc(O)cc2)nn(-c2ccc(O)cc2)c1-c1ccc(O)cc1 | 49 | – | –
8 | CC(C)Cc1c(-c2ccc(O)cc2)nn(-c2ccccc2)c1-c1ccc(O)cc1 | 56 | 40 | 1.4
9 | CCc1c(-c2ccc(O)cc2)nn(-c2ccc(O)cc2)c1-c1ccccc1 | 8.9 | 28 | 0.32
10 | CCCCc1c(-c2ccc(O)cc2)nn(-c2ccccc2)c1-c1ccc(O)cc1 | 8.7 | 19 | 0.47
11 | CC(C)Cc1c(-c2ccc(O)cc2)nn(-c2ccc(O)cc2)c1-c1ccc(O)cc1 | 75 | 84 | 0.89
12 | CCc1c(-c2ccccc2)nn(-c2ccccc2)c1-c1ccc(O)cc1 | 0.04 | 0.67 | 0.06
13 | CCc1c(-c2ccc(O)cc2)nn(-c2ccc(O)cc2)c1-c1ccc(O)cc1 | 36 | 240 | 0.15
14 | Cc1c(-c2ccc(O)cc2)nn(-c2ccccc2)c1-c1ccc(O)cc1 | 0.76 | 2.7 | 0.28
15 | CCc1c(-c2ccccc2)nn(-c2ccc(O)cc2)c1-c1ccc(O)cc1 | 7 | 9 | 0.8

— ChEMBL document CHEMBL1133562, “Pyrazole ligands: structure-affinity/activity relationships and estrogen receptor-alpha-selective agonists” (J Med Chem, 2000)
